According to PMC6203112 (International Journal of Chronic Obstructive Pulmonary …, 2018):
Marks after values point to notes of the source that are not given here.

Assays:
[1] = Study 1 Part 1: single ascending dose PK via SDDPI; type: in vivo; details: human, plasma, inhaled
In short: (§1)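 Blood was collected in lithium heparin, chilled on ice, and centrifuged at 2,000 ×g for 15 min at ~4°C. Plasma was stabilised with 1 M citric acid (100 µL per 1 mL plasma) and stored at ≤−65°C. After solid-phase extraction, samples were assayed by validated LC-MS/MS with heated electrospray and a deuterated internal standard (LLOQ 10 pg/mL). PK parameters were derived non-compartmentally.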

[2] = Study 2 Part 2: repeat ascending dose; type: in vivo, human; details: MDDPI; for Racc / CL/F / AUC(0-t): geometric mean (% CV); for AUC(0-t) / Tmax: human, plasma, inhaled; for Tmax: median (range)
In short: as §1

[3] = Study 1 Part 1: adverse events after single doses via SDDPI; type: in vivo, human
In short: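 Study 1 Part 1 used a crossover design in healthy men aged 18–55. Single inhaled doses of test compound (20–2,000 µg) or matching placebo were given via a capsule-based single-dose dry-powder inhaler. Investigators recorded each AE and its relation to study medication. Counts are number (%) of the safety population, defined as randomized subjects receiving at least one dose.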

[4] = Study 2 Part 2: adverse events after multiple BID doses via MDDPI; type: in vivo, human; details: N=9
In short: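 Study 2 Part 2 used three parallel escalating cohorts of healthy men and women. Subjects inhaled test compound at 1,200, 2,000 or 2,400 µg twice daily, or placebo, for 14 days via a reservoir multi-dose dry-powder inhaler, confined from day −2 to day 15. AEs were recorded with investigator-assessed relation to study medication, as number (%) of the safety population.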

[5] = Safety assessments in both studies; type: in vivo, human
In short: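 Healthy non- or ex-smoking volunteers aged 18–55 (Study 1 men only; Study 2 men and women), randomized, double-blind, placebo-controlled, single centre. AEs were recorded with the investigator-judged relation to study drug. Haematology and blood chemistry were taken at baseline and end of dosing. Blood pressure, ECG and 24 h Holter were taken at regular intervals, and FEV1 was checked for post-dose bronchospasm.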

[6] = in humans; cited from earlier work
[7] = test system: human bronchial epithelial cells; details: alone and in combination with low-dose corticosteroids; cited from earlier work
[8] = cited from earlier work
[9] = following both single and multiple doses

CS(=O)(=O)Nc1ccc(C(=O)O[C@@H](Cc2c(Cl)c[n+]([O-])cc2Cl)c2ccc(OC(F)F)c(OCC3CC3)c2)cc1OCC1CC1 [CHF6001]
half-life [1]: 30 to 45 h
AUC(0-t) ([1]; 20 ug): 0.0316 ng·h/mL
Cmax ([1]; 20 ug): 0.0189 ng/mL
half-life ([1]; 20 ug): 5.6 h
AUC(0-t) ([1]; 100 ug): 1.48 ng·h/mL
Cmax ([1]; 100 ug): 0.0638 ng/mL
half-life ([1]; 100 ug): 28.2 h
AUC(0-t) ([1]; 200 ug): 2.78 ng·h/mL
Cmax ([1]; 200 ug): 0.14 ng/mL
half-life ([1]; 200 ug): 30.1 h
AUC(0-t) ([1]; 400 ug): 5.38 ng·h/mL
Cmax ([1]; 400 ug): 0.195 ng/mL
half-life ([1]; 400 ug): 45.3 h
AUC(0-t) ([1]; 800 ug): 10.6 ng·h/mL
Cmax ([1]; 800 ug): 0.432 ng/mL
half-life ([1]; 800 ug): 26.3 h
AUC(0-t) ([1]; 1600 µg): 18 ng·h/mL
Cmax ([1]; 1600 µg): 0.73 ng/mL
half-life ([1]; 1600 µg): 27.4 h
AUC(0-t) ([1]; 2000 µg): 25.6 ng·h/mL
Cmax ([1]; 2000 µg): 0.983 ng/mL
half-life ([1]; 2000 µg): 37.3 h
Racc ([2]; 1,200 µg BID, Day 14, N=9): 6.66 (38.4)
CL/F ([2]; 1,200 µg BID, Day 14, n=8): 588 (50.7) ^a mL/min
CL/F ([2]; 2,000 µg BID, Day 14, N=9): 652 (39.0) mL/min
Racc ([2]; 2,000 µg BID, Day 14, N=9): 6.28 (19.5)
CL/F ([2]; 2,400 µg BID, Day 14, n=8): 646 (37.0) ^a mL/min
Racc ([2]; 2,400 µg BID, Day 14, n=8): 5.47 (36.6) ^a
AUC(0-t) ([2]; 1200 µg, AUC0–12 h, 1,200 µg BID, Day 14, N=9): 34 ng·h/mL
Tmax ([2]; 1200 µg, tmax, 1,200 µg BID, Day 14, N=9): 1.6 h
AUC(0-t) ([2]; 2000 µg, AUC0–12 h, 2,000 µg BID, Day 14, N=9): 51.1 ng·h/mL
Tmax ([2]; 2000 µg, tmax, 2,000 µg BID, Day 14, N=9): 1.5 h
AUC(0-t) ([2]; 2400 µg, AUC0–12 h, 2,400 µg BID, Day 14, n=8): 61.9 ng·h/mL
Tmax ([2]; 2400 µg, tmax, 2,400 µg BID, Day 14, n=8): 2.3 h
AE considered related to study medication ([3]; single dose 20 µg, N=8): 0 Number (%) of subjects
AE leading to death ([3]; single dose 20 µg, N=8): 0 Number (%) of subjects
AE leading to withdrawal ([3]; single dose 20 µg, N=8): 0 Number (%) of subjects
At least one AE ([3]; single dose 20 µg, N=8): 1 (12.5) Number (%) of subjects
At least one SAE ([3]; single dose 20 µg, N=8): 0 Number (%) of subjects
Severe AE ([3]; single dose 20 µg, N=8): 0 Number (%) of subjects
AE considered related to study medication ([3]; single dose 100 µg, N=8): 0 Number (%) of subjects
AE leading to death ([3]; single dose 100 µg, N=8): 0 Number (%) of subjects
AE leading to withdrawal ([3]; single dose 100 µg, N=8): 0 Number (%) of subjects
At least one AE ([3]; single dose 100 µg, N=8): 0 Number (%) of subjects
At least one SAE ([3]; single dose 100 µg, N=8): 0 Number (%) of subjects
Severe AE ([3]; single dose 100 µg, N=8): 0 Number (%) of subjects
AE considered related to study medication ([3]; single dose 200 µg, N=8): 0 Number (%) of subjects
AE leading to death ([3]; single dose 200 µg, N=8): 0 Number (%) of subjects
AE leading to withdrawal ([3]; single dose 200 µg, N=8): 1 (12.5) Number (%) of subjects
At least one AE ([3]; single dose 200 µg, N=8): 3 (37.5) Number (%) of subjects
At least one SAE ([3]; single dose 200 µg, N=8): 0 Number (%) of subjects
Severe AE ([3]; single dose 200 µg, N=8): 0 Number (%) of subjects
AE considered related to study medication ([3]; single dose 400 µg, N=7): 0 Number (%) of subjects
AE leading to death ([3]; single dose 400 µg, N=7): 0 Number (%) of subjects
AE leading to withdrawal ([3]; single dose 400 µg, N=7): 0 Number (%) of subjects
At least one AE ([3]; single dose 400 µg, N=7): 2 (28.6) Number (%) of subjects
At least one SAE ([3]; single dose 400 µg, N=7): 0 Number (%) of subjects
Severe AE ([3]; single dose 400 µg, N=7): 0 Number (%) of subjects
AE considered related to study medication ([3]; single dose 800 µg, N=7): 0 Number (%) of subjects
AE leading to death ([3]; single dose 800 µg, N=7): 0 Number (%) of subjects
AE leading to withdrawal ([3]; single dose 800 µg, N=7): 0 Number (%) of subjects
At least one AE ([3]; single dose 800 µg, N=7): 3 (42.9) Number (%) of subjects
At least one SAE ([3]; single dose 800 µg, N=7): 0 Number (%) of subjects
Severe AE ([3]; single dose 800 µg, N=7): 0 Number (%) of subjects
AE considered related to study medication ([3]; single dose 1,600 µg, N=7): 0 Number (%) of subjects
AE leading to death ([3]; single dose 1,600 µg, N=7): 0 Number (%) of subjects
AE leading to withdrawal ([3]; single dose 1,600 µg, N=7): 0 Number (%) of subjects
At least one AE ([3]; single dose 1,600 µg, N=7): 2 (28.6) Number (%) of subjects
At least one SAE ([3]; single dose 1,600 µg, N=7): 0 Number (%) of subjects
Severe AE ([3]; single dose 1,600 µg, N=7): 0 Number (%) of subjects
AE considered related to study medication ([3]; single dose 2,000 µg, N=6): 0 Number (%) of subjects
AE leading to death ([3]; single dose 2,000 µg, N=6): 0 Number (%) of subjects
AE leading to withdrawal ([3]; single dose 2,000 µg, N=6): 0 Number (%) of subjects
At least one AE ([3]; single dose 2,000 µg, N=6): 0 Number (%) of subjects
At least one SAE ([3]; single dose 2,000 µg, N=6): 0 Number (%) of subjects
Severe AE ([3]; single dose 2,000 µg, N=6): 0 Number (%) of subjects
AE considered related to study medication ([4]; 1,200 µg BID 14 days): 4 (44.4) Number (%) of subjects
AE leading to death ([4]; 1,200 µg BID 14 days): 0 Number (%) of subjects
AE leading to withdrawal ([4]; 1,200 µg BID 14 days): 0 Number (%) of subjects
At least one AE ([4]; 1,200 µg BID 14 days): 6 (66.7) Number (%) of subjects
At least one SAE ([4]; 1,200 µg BID 14 days): 0 Number (%) of subjects
Back pain (AE) ([4]; 1,200 µg BID 14 days): 0 Number (%) of subjects
Diarrhea (AE considered related to study medication) ([4]; 1,200 µg BID 14 days): 1 (11.1) Number (%) of subjects
Flatulence (AE considered related to study medication) ([4]; 1,200 µg BID 14 days): 1 (11.1) Number (%) of subjects
Headache (AE considered related to study medication) ([4]; 1,200 µg BID 14 days): 3 (33.3) Number (%) of subjects
Headache (AE) ([4]; 1,200 µg BID 14 days): 3 (33.3) Number (%) of subjects
Nausea (AE considered related to study medication) ([4]; 1,200 µg BID 14 days): 0 Number (%) of subjects
Parosmia (AE considered related to study medication) ([4]; 1,200 µg BID 14 days): 0 Number (%) of subjects
Severe AE ([4]; 1,200 µg BID 14 days): 0 Number (%) of subjects
AE leading to death ([4]; 2,000 µg BID 14 days): 0 Number (%) of subjects
AE leading to withdrawal ([4]; 2,000 µg BID 14 days): 0 Number (%) of subjects
At least one AE ([4]; 2,000 µg BID 14 days): 5 (55.6) Number (%) of subjects
At least one SAE ([4]; 2,000 µg BID 14 days): 0 Number (%) of subjects
Back pain (AE) ([4]; 2,000 µg BID 14 days): 3 (33.3) Number (%) of subjects
Diarrhea (AE considered related to study medication) ([4]; 2,000 µg BID 14 days): 0 Number (%) of subjects
Flatulence (AE considered related to study medication) ([4]; 2,000 µg BID 14 days): 0 Number (%) of subjects
Headache (AE considered related to study medication) ([4]; 2,000 µg BID 14 days): 2 (22.2) Number (%) of subjects
Headache (AE) ([4]; 2,000 µg BID 14 days): 2 (22.2) Number (%) of subjects
Nausea (AE considered related to study medication) ([4]; 2,000 µg BID 14 days): 0 Number (%) of subjects
Parosmia (AE considered related to study medication) ([4]; 2,000 µg BID 14 days): 0 Number (%) of subjects
Severe AE ([4]; 2,000 µg BID 14 days): 1 (11.1) Number (%) of subjects
AE considered related to study medication ([4]; 2,400 µg BID 14 days): 1 (11.1) Number (%) of subjects
AE leading to death ([4]; 2,400 µg BID 14 days): 0 Number (%) of subjects
AE leading to withdrawal ([4]; 2,400 µg BID 14 days): 1 (11.1) Number (%) of subjects
At least one AE ([4]; 2,400 µg BID 14 days): 7 (77.8) Number (%) of subjects
At least one SAE ([4]; 2,400 µg BID 14 days): 0 Number (%) of subjects
Back pain (AE) ([4]; 2,400 µg BID 14 days): 5 (55.6) Number (%) of subjects
Diarrhea (AE considered related to study medication) ([4]; 2,400 µg BID 14 days): 0 Number (%) of subjects
Flatulence (AE considered related to study medication) ([4]; 2,400 µg BID 14 days): 0 Number (%) of subjects
Headache (AE considered related to study medication) ([4]; 2,400 µg BID 14 days): 1 (11.1) Number (%) of subjects
Headache (AE) ([4]; 2,400 µg BID 14 days): 2 (22.2) Number (%) of subjects
Nausea (AE considered related to study medication) ([4]; 2,400 µg BID 14 days): 0 Number (%) of subjects
Parosmia (AE considered related to study medication) ([4]; 2,400 µg BID 14 days): 0 Number (%) of subjects
Severe AE ([4]; 2,400 µg BID 14 days): 0 Number (%) of subjects
mean laboratory values ([5]; both studies): within normal ranges
post-dose decreases in FEV1 (bronchospasm) ([5]; both studies, single and multiple doses): no clinically significant post-dose decreases
mean ECG values [5, 9]: within the normal range
mean systolic and diastolic blood pressure [5, 9]: within the normal range
nausea events ([5]; following single doses in both studies): no nausea events
relationship between dose and occurrence of AEs or serious adverse events ([5]; single or multiple dosing): no relationship
plasma protein bound [6]: > 99%
cytokine levels after rhinovirus challenge [7]: reduced the levels of a range of cytokines in a concentration-dependent manner
systemic bioavailability ([8]; after intratracheal administration): low systemic bioavailability
bioavailability ([8]; after oral administration): very low bioavailability
elimination ([8]; following intravenous administration, predominantly via the fecal route): rapidly eliminated
